Reference: ChEMBL document CHEMBL4513216, “Probing the Open Global Health Chemical Diversity Library for Multistage-Active Starting Points for Next-Generation Antimalarials” (ACS Infect Dis, 2020)

test: Toxicity liver stage against HepG2, at 10uM; format: cell-based; set-up: test concentration 10 uM, cell line HepG2-A16-CD81EGFP; conditions: human, HepG2-A16-CD81EGFP cells; read-out: INHIBITION
Outline: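 Uninfected HepG2-A16-CD81EGFP cells, 3 × 10^3 per well, 1536-well, plated on prespotted compound at 10 μM final, parasite-free screening media added to match infected plates; puromycin 10 μM positive, DMSO 0.5% negative; run in parallel with 48 h PbLuc assay at 37 °C, 5% CO2; viability by CellTiter-Glo luminescence, normalized to controls.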

Structure (SMILES) | cytotoxicity at 10 µM
Cc1ccc(-c2ccnc(N3CCC4(CC3)CNC(=O)C4)n2)c(C)n1 | -5.3%
O=S1(=O)NCC2(CCCN(Cc3cccnc3)C2)Oc2ncccc21 (stereo not given) | 6.28%
CC(C)Cc1nc(C[S+]([O-])CC(=O)NCc2ccccc2)no1 (stereo not given) | -6.45%
Cc1nccn1CCC1CCN(C(=O)C2CC3(CCNCC3)CN2)CC1 (stereo not given) | -1.64%
CN(C)Cc1cccc(-c2cccnc2C(=O)NCc2ccco2)c1 | 4.16%
O=C(COc1cccnc1)N1CCCC(n2cccn2)C1 (stereo not given) | -1.92%
Cc1cc(C)n(CCNCc2cc(-c3ccc(Cl)cc3)c[nH]c2=O)n1 | -2.38%
COCCOc1ccc(NC(=O)C2CC(=O)N(C(C)C)C2)cn1 (stereo not given) | -17.6%
CC(NC(=O)CCCOc1ccc(F)cc1)c1nnc2n1CCC2 (stereo not given) | -16.1%
CS(=O)(=O)CCC(=O)N(CCc1cccc(F)c1)C1CC1 | -5.82%
CC[C@@H](c1ccccc1)n1c(CCN)n[nH]c1=O | 5.33%
CN(C)S(=O)(=O)N1CCC(C)(c2ncc(C(N)=O)s2)CC1 | -0.318%
Cc1ncccc1Oc1nccnc1C1CCN(C(C)C)CC1 | -6.05%
CC(NCc1cc(F)ccc1F)c1ccc(OCC(=O)NC2CC2)cc1 (stereo not given) | -13.2%
COc1ccc(N2CCCC3(C2)CN(c2nncs2)CCO3)cc1 (stereo not given) | 4.17%
O=C(Nc1cccc2c1CCCC2)C1CCCN1c1nccs1 (stereo not given) | -4.15%
CC(C)Nc1ncccc1C(=O)NC1CC(=O)N(CC(F)(F)F)C1 (stereo not given) | -1.54%
CC(=O)N1CCC(Cc2cnc(-c3c(C)nn(C)c3C)cn2)CC1 | -11.8%
Cc1nn(C)c2ncc(NC(=O)N(C)Cc3cc(Cl)cn3C)cc12 | 2.73%
NC(=O)CNC1(c2ccc(Br)cc2)CCOCC1 | -0.717%
CCOc1ccccc1C(CC(=O)Nc1nc(C)cs1)NC(C)=O (stereo not given) | -10.9%
Cc1ccn(-c2ccccc2NCc2ncc[nH]2)n1 | -5.95%
COCC(=O)Nc1cnn(COc2ccc(F)cc2Cl)c1 | -4.52%
COc1ccc2c(=O)n(CC3CCNC3)ccc2c1OC (stereo not given) | 5.76%
O=C(c1ccsc1)N1CCc2c(nc(-c3ccncc3)[nH]c2=O)C1 | -1.67%
O=C(CCCNC(=O)NCC1CCCO1)Nc1ccc(Cl)cc1 (stereo not given) | -4.52%
CCc1nc(C)cn1C(=O)Nc1ccccc1 | 2.52%
COc1ccc(CNc2c(C)nn(C(C)C)c2C)cc1 | -37.1%

Structure (SMILES) | cytotoxicity at 10 µM
CCOc1ccc2cc(C(=O)NCCNc3ccc(C)nn3)[nH]c2c1 | 1.64%
CCN1CCC(NC(=O)CN2CC(n3nc(C)cc3C)C2)CC1 | -4.44%
COC(=O)CCN1CCCC1c1cccc2c1OCCO2 (stereo not given) | 17.7%
CN(C)C(=O)C1CN(Cc2cccs2)CCN(S(C)(=O)=O)C1 (stereo not given) | -33.1%
CCC1=N[C@@]2(CC[C@@H]3CN(S(=O)(=O)CC(C)C)C[C@@H]32)C(=O)N1C | 5.24%
Cn1ncc2c1C(COCC1CC1)CN(S(=O)(=O)C1CC1)C2 (stereo not given) | -74.3%
CC(C)NC(=O)N1CC[C@@H](N(C)C)[C@@H]1Cc1ccncc1 | 5.53%
Cc1nc(N2CCOc3ccc(CO)cc3C2)c2c(C)noc2n1 | 2.18%
CC(C)c1noc(CN(Cc2ccc(F)cc2)C2CC2)n1 | 6.83%
O=C(NC1CCCC1)c1n[nH]c2c1CNCC2 | 0.582%
Cc1ncsc1CNC(=O)N1CCN(Cc2ccccc2)CC1C (stereo not given) | -131%
O=C(Nc1ccccc1OC1CCOC1)c1ccon1 (stereo not given) | -0.238%
OC(CN1CCC(c2ccn[nH]2)CC1)c1ccc(F)cc1 (stereo not given) | -28.9%
CN(Cc1cc(-c2ccccc2)no1)C(=O)CNS(C)(=O)=O | 0.0288%
COc1c(CNCc2ccc3c(c2)OCCO3)c(C(C)C)nn1C | -3.42%
CC(=O)N1CCN(c2nc3c(cnn3C(C)(C)C)c(=O)[nH]2)CC1 | -17.9%
CC(C)C(Sc1nnc(C2CC2)n1C1CC1)C(=O)NCc1cccnc1 (stereo not given) | -11.2%
CC(C)[C@@H]1CN(C(=O)CCn2ccccc2=O)C[C@H]1NS(C)(=O)=O | 6.2%
CCn1cc2c(n1)C(COC)CN(c1ccc(C)nn1)C2 (stereo not given) | 11.6%
Cc1cccc(-c2nc(CN3CCc4c(ncn4C)C3)no2)c1 | -9.42%
CN(C)CCN(Cc1ccc(Cl)cc1)C(=O)c1ccn(C)c(=O)c1 | -5.22%
CCN(CC)C(=O)[C@@H]1C[C@@H](n2cc(-c3cccc(OC)c3)nn2)CN1 | -5.98%
O=C(OCC1CCCN1)c1cccc(NC(=O)c2ccco2)c1 (stereo not given) | -6.66%
CN1CCOC(CN(C(=O)CC2CCCC2)c2nccs2)C1 (stereo not given) | -3.78%
CCC(=O)N1CCC(c2nc(N3CCOCC3)ncc2S(C)(=O)=O)CC1 | 3.65%
NC(=O)N1CCCC(C(=O)N2CCN(c3nsc4ccccc34)CC2)C1 (stereo not given) | 7.86%
O=C(NCc1ccccn1)[C@@]12CCO[C@@H]1CCN(c1ncccn1)C2 | -98.4%
